MIC and KA data for four compounds are collected here from ChEMBL document CHEMBL1124384, “Deaminoteicoplanin and its derivatives. Synthesis, antibacterial activity, and binding strength to Ac-D-Ala-D-Ala” (J Med Chem, 1989).

For data set [1], the system named is Staphylococcus aureus. As to the kind of experiment: Minimal inhibitory concentration of compound against Staphylococcus aureus Tour determined in iso-sensitest broth supplemented with 30% bovine serum and an inoculum of 10e4 cfu/mL.
In data set [2] the test system is Staphylococcus epidermidis. Briefly: Minimal inhibitory concentration of compound against […] ATCC 12228. In kind it is functional.
In a further data set the test system is Streptococcus pneumoniae. As to the kind of experiment: Minimal inhibitory concentration of compound against Streptococcus pneumoniae UC41. In kind it is functional. Summed up: (§1)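 Streptococci were tested by 2-fold broth microdilution in Todd-Hewitt broth, with a final inoculum of about 10⁴ cfu/mL. After 18–24 h at 37 °C, MIC was read as the lowest concentration with no visible growth.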

For data set [3], the system named is Staphylococcus aureus. Briefly: Minimal inhibitory concentration of compound against Staphylococcus aureus Tour. Format: functional. Summed up: (§2)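 Broth MIC by 2-fold serial dilution in microtiter format, in Iso-sensitest broth, with a final inoculum of about 10⁴ cfu/mL. Plates were incubated 18–24 h at 37 °C. MIC was taken as the lowest concentration with no visible growth.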

Data set [4] deals with Staphylococcus aureus. As to the kind of experiment: Minimal inhibitory concentration of compound against Staphylococcus aureus Tour in an inoculum of 10e6 cfu/mL. Format: functional. The gist of the method:
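Twofold microtiter broth dilution in Iso-sensitest broth, with the inoculum raised to 10⁶ cfu/mL. After 18–24 h at 37 °C, MIC was read as the lowest concentration giving no visible growth.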

Another data set relates to Enterococcus faecalis. Briefly: Minimal inhibitory concentration of compound against Streptococcus faecalis AACC7080. In kind it is functional. The gist of the method:
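For S. faecalis, 2-fold dilution MIC in a microtiter system using Iso-sensitest broth and a final inoculum of about 10⁴ cfu/mL. Incubation was 18–24 h at 37 °C. The endpoint was the lowest concentration without visible growth.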

The nature of data set [5]: Association constant for compound at 31 degree C was determined. Format: ADME. The gist of the method: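 UV difference spectroscopy at 31 °C. Antibiotic at 25 μM in 10% methanol/0.02 M sodium citrate buffer, pH 5, sat in sample and reference cells (4-cm path). Ac-D-Ala-D-Ala was added from a 4 mM stock to the sample cell, with buffer added to the reference. The absorbance change was read at 282–285 nm. K_A came from Scatchard plots, with antibiotic concentration set by UV at 279 nm.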

The next data set has as its system Streptococcus pyogenes. As to the kind of experiment: Minimal inhibitory concentration of compound against Streptococcus pyogenes C203. Format: functional. Summed up: as §1
In data set [6] the test system is Staphylococcus aureus. As to the kind of experiment: Minimal inhibitory concentration of compound against Staphylococcus aureus. In kind it is functional. Summed up: as §2

Each structure is given as a SMILES string. ≈ marks a conversion by molar mass, not a printed value.

For orientation: MIC means the least concentration at which growth counts as inhibited. Consider `O=C1Cc2ccc(O)c(c2)Oc2cc(O)cc(c2)[C@@H]2NC(=O)[C@@H](Cc3ccc(c(Cl)c3)Oc3cc4cc(c3O)Oc3ccc(cc3Cl)[C@@H](O)[C@@H]3NC(=O)[C@H](NC(=O)[C@@H]4NC2=O)c2ccc(O)c(c2)-c2c(O)cc(O)cc2[C@@H](C(=O)O)NC3=O)N1`, for which the MIC was determined as 1 µg/mL (≈ 0.845 µM) against Staphylococcus aureus [1]; 0.25 µg/mL (≈ 0.211 µM) in data set [2]; 0.06 µg/mL (≈ 0.0507 µM) in the data set on Streptococcus pneumoniae; 0.12 µg/mL (≈ 0.101 µM) in the data set with Staphylococcus aureus [3]; 0.25 µg/mL (≈ 0.211 µM) in the data set on Staphylococcus aureus [4]; 0.12 µg/mL (≈ 0.101 µM) against Enterococcus faecalis. In the data set with Streptococcus pyogenes, this compound displayed an MIC of 0.06 µg/mL (≈ 0.0507 µM). This compound returned a KA in data set [5] of 11000 M⁻¹.

`CCCCCCCCCC(=O)N[C@@H]1[C@H](Oc2c3cc4cc2Oc2ccc(cc2Cl)[C@@H](O[C@@H]2O[C@@H](CO)[C@@H](O)[C@H](O)[C@@H]2NC(C)=O)[C@@H]2NC(=O)[C@H](NC(=O)[C@@H]4NC(=O)[C@H]4NC(=O)[C@@H](Cc5ccc(c(Cl)c5)O3)NC(=O)Cc3ccc(O)c(c3)Oc3cc(O)cc4c3)c3ccc(O)c(c3)-c3c(O[C@H]4O[C@H](CO)[C@@H](O)[C@@H](O)[C@@H]4O)cc(O)cc3[C@@H](C(=O)O)NC2=O)O[C@@H](CO)[C@@H](O)[C@@H]1O`: the MIC in the data set with Staphylococcus aureus [1] amounted to 8 µg/mL (≈ 4.29 µM); in data set [2], 0.12 µg/mL (≈ 0.0644 µM); in the data set with Staphylococcus aureus [6], 0.5 µg/mL (≈ 0.268 µM); in the data set on Streptococcus pneumoniae it was 0.25 µg/mL (≈ 0.134 µM); against Staphylococcus aureus [4] it was 2 µg/mL (≈ 1.07 µM); against Enterococcus faecalis, 0.5 µg/mL (≈ 0.268 µM). Besides, 0.12 µg/mL (≈ 0.0644 µM) was the least that counted as inhibitory in the data set on Streptococcus pyogenes (MIC). The KA in data set [5] amounted to 130000 M⁻¹.

Turning to `O=C1Cc2ccc(O)c(c2)Oc2cc(O)cc(c2)[C@@H]2NC(=O)[C@@H](Cc3ccc(c(Cl)c3)Oc3cc4cc(c3O)Oc3ccc(cc3Cl)[C@@H](O)[C@@H]3NC(=O)[C@H](NC(=O)[C@@H]4NC2=O)c2ccc(O)c(c2)-c2c(O)cc(O)cc2[C@@H](C(=O)NC2CN4CCC2CC4)NC3=O)N1` (some centres not stated), the MIC stood at 4 µg/mL (≈ 3.1 µM) against Staphylococcus aureus [1]; 0.12 µg/mL (≈ 0.0929 µM) in data set [2]; 0.12 µg/mL (≈ 0.0929 µM) with Streptococcus pneumoniae; 0.12 µg/mL (≈ 0.0929 µM) against Staphylococcus aureus [3]; 0.25 µg/mL (≈ 0.193 µM) with Staphylococcus aureus [4]; 0.25 µg/mL (≈ 0.193 µM) against Enterococcus faecalis. The same compound displayed an MIC against Streptococcus pyogenes of 0.12 µg/mL (≈ 0.0929 µM). For the same compound, in data set [5], the KA is 22000 M⁻¹.

For the compound `N[C@H]1C(=O)N[C@@H]2Cc3ccc(c(Cl)c3)Oc3cc4cc(c3O)Oc3ccc(cc3Cl)[C@@H](O)[C@@H]3NC(=O)[C@H](NC(=O)[C@@H]4NC(=O)[C@@H](NC2=O)c2cc(O)cc(c2)Oc2cc1ccc2O)c1ccc(O)c(c1)-c1c(O)cc(O)cc1[C@@H](C(=O)O)NC3=O` [TEICOPLANIN AGLYCON], the MIC was 0.25 µg/mL (≈ 0.209 µM) against Staphylococcus aureus [1]; 0.016 µg/mL (≈ 0.0133 µM) in data set [2]; 0.12 µg/mL (≈ 0.1 µM) in the data set with Streptococcus pneumoniae; 0.06 µg/mL (≈ 0.05 µM) in the data set on Staphylococcus aureus [3]; 0.12 µg/mL (≈ 0.1 µM) against Staphylococcus aureus [4]; 0.12 µg/mL (≈ 0.1 µM) in the data set with Enterococcus faecalis. For the same compound, the MIC against Streptococcus pyogenes is 0.12 µg/mL (≈ 0.1 µM). For the same compound, the KA in data set [5] turned out to be 180000 M⁻¹.
